From ChEMBL document CHEMBL3124809, “Back pocket flexibility provides group II p21-activated kinase (PAK) selectivity for type I 1/2 kinase inhibitors” (J Med Chem, 2014)

Legend:
[1] = biological target: Serine/threonine-protein kinase PAK 1 (Homo sapiens, UniProt Q13153); test: Binding affinity to N-terminal GST-His-tagged recombinant human PAK1 kinase domain expressed in Escherichia coli BL21 using KKRNRRLSVA as sustrate preincubated for 10 mins followed by ATP addition measured after 60 mins by FRET-based Z'Lyte assay
[2] = biological target: Serine/threonine-protein kinase PAK 4 (Homo sapiens, UniProt O96013); test: Binding affinity to N-terminal GST-tagged recombinant human PAK4 kinase domain expressed in Escherichia coli using KKRNRRLSVA as substrate preincubated for 10 mins followed by ATP addition measured after 60 mins by FRET-based Z'Lyte assay
[3] = Cytotoxicity against human MDA-MB-436 cells assessed as reduction in cell viability after 24 to 48 hrs by Celltiter-glo luminescence assay; type: functional, cell-based
Method in brief: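 Cells sparsely plated in 96-well plates and allowed to adhere, then given DMSO or compound (0.1, 1, 10, 50 μM) for 24 and 48 h. Metabolically active cells quantified by CellTiter-Glo luminescence. MDA-MB-436 grown in DMEM/10% FBS; MCF10A PIK3CA (one endogenous H1047R allele) in DMEM/F12 with 5% horse serum, insulin, hydrocortisone.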

Serine/threonine-protein kinase PAK 4, sequence (O96013 whole entry, the tested form may be a part): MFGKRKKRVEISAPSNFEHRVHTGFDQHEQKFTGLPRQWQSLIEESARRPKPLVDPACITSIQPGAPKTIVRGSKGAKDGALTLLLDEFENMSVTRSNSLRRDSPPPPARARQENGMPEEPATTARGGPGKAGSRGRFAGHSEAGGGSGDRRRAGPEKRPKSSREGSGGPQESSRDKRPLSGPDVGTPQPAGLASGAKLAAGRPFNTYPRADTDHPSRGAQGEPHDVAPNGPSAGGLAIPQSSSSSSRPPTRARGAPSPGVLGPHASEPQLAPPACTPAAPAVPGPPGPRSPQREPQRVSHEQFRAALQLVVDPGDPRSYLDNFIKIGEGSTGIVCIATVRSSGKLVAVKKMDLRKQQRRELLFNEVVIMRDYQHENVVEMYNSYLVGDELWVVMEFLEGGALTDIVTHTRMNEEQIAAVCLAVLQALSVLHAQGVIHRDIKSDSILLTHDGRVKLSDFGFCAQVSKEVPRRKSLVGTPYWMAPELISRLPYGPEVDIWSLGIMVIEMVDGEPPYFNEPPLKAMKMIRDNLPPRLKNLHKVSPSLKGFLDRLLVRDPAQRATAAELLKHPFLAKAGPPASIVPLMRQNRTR
Serine/threonine-protein kinase PAK 1, sequence (Q13153 whole entry, the tested form may be a part): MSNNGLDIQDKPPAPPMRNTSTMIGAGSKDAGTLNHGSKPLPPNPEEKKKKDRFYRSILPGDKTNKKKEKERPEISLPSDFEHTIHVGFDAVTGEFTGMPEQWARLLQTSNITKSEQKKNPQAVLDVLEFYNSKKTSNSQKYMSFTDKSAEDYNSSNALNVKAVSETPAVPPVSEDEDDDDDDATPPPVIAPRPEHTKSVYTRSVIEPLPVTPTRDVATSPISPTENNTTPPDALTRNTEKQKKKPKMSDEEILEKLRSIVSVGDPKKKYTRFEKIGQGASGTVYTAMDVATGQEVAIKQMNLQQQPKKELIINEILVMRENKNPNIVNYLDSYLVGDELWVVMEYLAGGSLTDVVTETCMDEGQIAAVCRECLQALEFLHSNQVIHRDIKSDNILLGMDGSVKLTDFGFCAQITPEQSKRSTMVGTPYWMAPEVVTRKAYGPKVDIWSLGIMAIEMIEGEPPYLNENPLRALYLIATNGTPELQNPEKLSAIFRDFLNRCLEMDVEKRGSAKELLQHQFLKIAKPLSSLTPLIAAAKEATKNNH

Row | Compound | Ki [1] | Ki [2] | IC50 [3]
1 | Cc1nc2ccc(C#CC(C)(O)CC3CC3)cc2n1-c1ncnc(N)n1 (racemic) | > 4500 nM | 670 nM | 
2 | Cc1nc2ccc(C#CC(C)(O)CO)cc2n1-c1ncnc(N)n1 (racemic) | > 4500 nM | > 2900 nM | 
3 | Cc1nc(Nc2n[nH]c3c2CN(C(=O)N[C@H](CN(C)C)c2ccccc2)C3(C)C)c2sccc2n1 [PF-03758309] |  |  | 0.79 nM
4 | CC(C)(O)C#Cc1ccc2cnn(-c3ccnc(N)n3)c2c1 | > 4500 nM | 120 nM | 
5 | Cc1nc2ccc(C#CC(C)(O)c3ncccn3)cc2n1-c1ncnc(N)n1 (racemic) | > 4500 nM | > 2900 nM | 

Second part, led by results:

Row | Ki [1] | Ki [2] | Compound | IC50 [3]
6 | > 4500 nM | > 2900 nM | Cc1nc2ccc(C#CC(C)(C)CO)cc2n1-c1ncnc(N)n1 | 
7 | > 4500 nM | > 2900 nM | Cc1nc2ccc(C#CC3(O)CCCOC3)cc2n1-c1ncnc(N)n1 (racemic) | 
8 | > 4500 nM | > 2900 nM | Cc1nc2ccc(C#CC3(O)COC3)cc2n1-c1ncnc(N)n1 | 
9 | > 4500 nM | 190 nM | Cc1nc2ccc(C#C[C@@]3(O)C[C@@H]4CC[C@H]3C4)cc2n1-c1ncnc(N)n1 (racemic) | 
